High-throughput results: PubChem BioAssay, Sanford-Burnham Center for Chemical Genomics
Compounds with a hit are over-represented: about 3.3% of the library has one in this group of screens.
NRP1-CendR mod – alters CendR peptide binding to human NRP-1 | hit rate 0.85% among 360,000 | inhibition, % at 25 µM | AID 602438 | FAM-RPARPAR peptide binding to NRP-1, fluorescence polarization;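 active means inhibition or corrected inhibition above about 18%, plus a signal ratio from 0.5 to 1.5, limit read from the data, passing the limit was not always enough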
SENP8 block-1 – blocks human SENP8 cleavage of Nedd8 substrate | inhibition, % at 20 µM | recombinant SENP8, Nedd8 substrate fluorescence | Q96LD8 | hit rate 0.64% among 360,000 | AID 602440; in the data active means inhibition mostly above about 40%, no sharp cut-off; inactive means mostly below about 27%
SENP1 inh – inhibitors of human SENP1 SUMO protease catalytic domain; inhibition, % at 10 µM; hit rate 0.21% among 360,000; recombinant SENP1 catalytic domain, CyPet-SUMO1-YPet FRET cleavage; Q9P0U3;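 active means inhibition at least 30% at 10 µM, raw YFP signal under a set limit, fluorescence ratio 0.5 to 1.5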;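 further: 0% = enzyme with DMSO and 100% = no enzyme wells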
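Test system: human SENP1 catalytic domain; medium: Tris pH 8 buffer plus EDTA, NaCl, BME, BSA, NP40, catalase; incubation: 50 min reaction at room temperature; technique: FRET, CFP and YFP emission; controls: no-enzyme low control and enzyme-plus-DMSO high control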
SENP8 block-2 – blocks the human protease SENP8; purified SENP8, Z-RLRGG-aminoluciferin cleavage, luminescence; inhibition, % at 10 µM; hit rate 1.2% among 330,000; AID 2540; in the data active means inhibition above about 50%
SENP7 inh – blocks the human protease SENP7. Q9BQF6. recombinant SENP7, Z-RLRGG-aminoluciferin luminescence, 40 min. inhibition, % at 5 µM. hit rate 1.5% among 330,000. AID 434973;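 active means inhibition above about 50% at the single test dose, limit read from the data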;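 further: plate controls were DMSO with enzyme for no effect and no enzyme buffer wells for full effect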
SENP6 block – inhibitors of human SENP6 protease; Q9GZR1; Recombinant SENP6 catalytic domain, aminoluciferin luminescence; inhibition, % at 10 µM; hit rate 1.8% among 330,000;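 active means inhibition above about 50% at the single tested dose, limit read from the data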;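 further: plate controls were DMSO wells with enzyme for no effect and DMSO wells lacking enzyme for full effect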
Target sequence (Q9GZR1 628-1112 limits assumed): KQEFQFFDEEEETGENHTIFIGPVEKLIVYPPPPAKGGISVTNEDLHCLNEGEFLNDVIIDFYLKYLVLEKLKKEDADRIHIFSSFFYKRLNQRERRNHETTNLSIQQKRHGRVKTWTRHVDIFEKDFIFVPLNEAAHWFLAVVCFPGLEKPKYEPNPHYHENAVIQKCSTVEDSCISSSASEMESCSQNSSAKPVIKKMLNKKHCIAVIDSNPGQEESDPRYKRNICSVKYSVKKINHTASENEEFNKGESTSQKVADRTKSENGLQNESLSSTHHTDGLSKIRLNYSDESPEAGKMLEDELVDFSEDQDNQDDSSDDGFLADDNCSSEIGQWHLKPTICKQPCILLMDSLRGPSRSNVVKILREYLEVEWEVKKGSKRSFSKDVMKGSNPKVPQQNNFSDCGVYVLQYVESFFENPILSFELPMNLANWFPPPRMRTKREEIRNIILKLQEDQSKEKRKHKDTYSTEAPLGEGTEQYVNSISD
SENP8 conf – human SENP8 inhibition, confirmed; inhibition, % at 12.5 µM; shares compounds with SENP7 inh; hit rate 40% among 6,200; Recombinant SENP8, Z-RLRGG-aminoluciferin luminescence, 60 min; AID 488912;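 active means mean inhibition across replicates above about 50%, limit read from the data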
SENP6 confirm – confirmation of human SENP6 protease inhibitors | hit rate 58% among 6,200 | inhibition, % at 12.5 µM | shares compounds with SENP7 inh | recombinant SENP6, Z-RLRGG-aminoluciferin luminescence
SENP7 confirm – human SENP7 inhibition, confirmed | hit rate 69% among 6,200 | recombinant SENP7, Z-RLRGG-aminoluciferin luminescence, 40 min | inhibition, % at 12.5 µM | AID 488917 | shares compounds with SENP7 inh
Casp3 SENP sel – inhibits human caspase-3 in SENP selectivity test. hit rate 60% among 6,200. inhibition, % at 12.5 µM. shares compounds with SENP7 inh. purified caspase-3, Z-DEVD-aminoluciferin luminescence, 60 min;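 active means mean inhibition above about 50%, limit read from the data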;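 further: plate controls were enzyme with DMSO for no effect and wells without caspase-3 for full effect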
SENP luc ctr – luminescence interference (SENP counter-screen) | inhibition, % at 12.5 µM | AID 488919 | shares compounds with SENP7 inh | hit rate 39% among 6,200 | Pre-incubated SENP8/Z-RLRGG-aminoluciferin, luciferase luminescence interference;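 active means mean inhibition above about 50% when retested at one dose, limit read from the data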;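 further: plate controls were DMSO wells with completed reaction for no effect and substrate without enzyme for full effect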
* hit, by the source's call; / = no result shown.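 How the source made its calls, unless noted: active means mean inhibition above about 50% in the one-dose retest (limit read from the data); inactive means the rest.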

SMILES	NRP1-CendR mod	SENP8 block-1	SENP1 inh	SENP8 block-2	SENP7 inh	SENP6 block	SENP8 conf	SENP6 confirm	SENP7 confirm	Casp3 SENP sel	SENP luc ctr
O=C(Nc1ccc(N2CCOCC2)cc1)c1cn2ccccc2n1	7.4	7.9	-6.1	84.5*	92.6*	95.5*	85.8*	86.5*	98.5*	94.9*	14.8
CN(C(=O)c1cccc(NC(=O)Cc2cccc(NC(=O)C3CCCN(C(=O)C4CCCCC4)C3)c2)c1)C1CCC1 (configuration not stated)	-7.4	-2.9	1.0	/	/	/	/	/	/	/	/
Nc1nc(SCc2ccccc2)cc(SCc2ccccc2)n1	1.6	13.4	0.3	/	/	/	/	/	/	/	/
COc1ccc(C2=Nc3ccccc3N(C(=O)c3cccnc3)C2C(=O)NC2CCCC2)cc1 (configuration not stated)	-7.4	-37.1	2.1	/	/	/	/	/	/	/	/
O=C(NCc1ccccc1)c1cc(C2CCCN(C(=O)CCCc3ccccc3)C2)on1 (configuration not stated)	-4.4	15.8	1.7	/	/	/	/	/	/	/	/
CCCCCCCCNS(=O)(=O)CCNCc1ccco1	3.5	-9.9	-0.6	/	/	/	/	/	/	/	/
CCCOc1ccc(-c2nnc(-c3ccco3)o2)cc1	-1.5	-193.1	1.0	78.4*	87.4*	-7.6	4.3	45.2	59.1*	46.3	15.4
O=S1(=O)N=C(Nc2nc3c(s2)CCCC3)c2ccccc21	7.5	9.2	2.4	77.3*	76.5*	85.8*	82.7*	77.5*	93.9*	86.1*	51.7*
COc1cc(OC)cc(C(=O)Nc2cccc(NC(=O)c3ccccc3)c2)c1	11.6	17.5	3.3	-2.8	-3.9	-7.0	/	/	/	/	/
COc1ccc(/C=N/NC(=O)c2ccoc2C)cc1OC	-5.5	20.6	0.6	6.0	47.4	56.3*	31.4	28.3	69.8*	79.5*	52.0*
Cn1c(CNc2ccc(F)cc2)nc2ccccc21	-5.8	19.5	-0.2	57.7*	77.9*	79.7*	72.1*	71.9*	92.2*	87.3*	74.6*
O=C(CCc1ccccc1)c1ccc2c(c1)OCCCO2	-7.0	13.9	2.6	21.2	41.9	57.9*	42.1	42.4	76.3*	37.8	37.1
Nc1ccc(-c2nc3cc(N)ccc3s2)cc1	-17.7	-428.6	-31.7	83.9*	89.9*	75.5*	92.8*	93.1*	100.2*	90.2*	90.3*
COc1ccc(C(NC(=O)C2CCN(Cc3ccc(Oc4ccccc4)cc3)CC2)c2ccccc2C)cn1 (configuration not stated)	-1.3	26.4	0.2	/	/	/	/	/	/	/	/
CC(C)(C)N(Cc1ccccc1)C(=O)COC(=O)C1=NN(c2ccccc2)C(=O)CC1	-12.9	6.4	0.8	-5.5	-6.3	-13.1	/	/	/	/	/
CSc1ccccc1C(=O)OCC(=O)NC1CC1	3.9	7.6	-0.2	/	/	/	/	/	/	/	/
COc1cccc2cc(-c3cn4ccc(C)cc4n3)c(=O)oc12	-9.6	-68.8	-6.6	22.7	50.0*	46.0	-0.5	4.2	12.8	11.5	3.8
COC(=O)c1ccc(COC(=O)c2cccnc2Cl)cc1	10.7	5.6	-1.2	36.6	45.5	50.7*	50.1*	45.7	79.3*	66.0*	55.7*
Cc1occc1C(=O)O/N=C(\N)c1ccc(Cl)cc1	11.8	-1.9	-0.8	30.8	61.3*	52.7*	32.3	32.8	74.3*	69.0*	58.5*
C[C@@H]1CN([C@H](C)CO)S(=O)(=O)c2ccc(C#CC3CCCC3)cc2O[C@H]1CN(C)C(=O)Cc1ccccc1	2.6	14.6	-2.4	/	/	/	/	/	/	/	/
O=C(Nc1ccc(Cl)c(Cl)c1)c1ccc2c(c1)OCO2	2.6	16.9	0.5	77.2*	71.6*	80.0*	18.9	77.0*	96.4*	64.9*	8.9
